In ChEMBL document CHEMBL1122112, “Imidodisulfamides. 1. A novel class of antagonists of slow-reacting substance of anaphylaxis” (1982):

species: Cavia porcellus; assay: Percent inhibition of slow reacting substance of anaphylaxis (SRS-A) induced contractions of isolated guinea pig ileum at 10 uM concentration.; type: functional
Procedure, shortened: (§1)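 Ileum segments proximal to Peyer's patch from male albino Hartley guinea pigs (400-600 g), in modified Tyrode's at 37.5 °C gassed with 95% O2-5% CO2. Isometric contractions recorded. Partially purified guinea pig SRS-A applied at a level giving 60-80% of maximal contraction until responses are reproducible, then reapplied after incubation with compound. Controls receive vehicle. Inhibition is the mean % change in treated tissue minus the mean % change in controls. FPL-55712 serves as reference.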

Row | Compound | inhibition at 10 µM
1 | O=S(=O)(NCc1ccccc1)NS(=O)(=O)NCc1ccccc1 | 0.2%
2 | O=S(=O)(NCCCCc1ccccc1)NS(=O)(=O)NCCCCc1ccccc1 | 40%
3 | O=S(=O)(NCCCCc1ccc(Cl)cc1)NS(=O)(=O)NCCCCc1ccc(Cl)cc1 | 22%
4 | O=S(=O)(NCCCCCc1ccccc1)NS(=O)(=O)NCCCCCc1ccccc1 | 8%
5 | O=S(=O)(NCCc1ccc(Cl)c(Cl)c1)NS(=O)(=O)NCCc1ccc(Cl)c(Cl)c1 | 43%
6 | O=S(=O)(Nc1ccc(C(F)(F)F)cc1)NS(=O)(=O)Nc1ccc(C(F)(F)F)cc1 | 24%
7 | O=S(=O)(NCCCCCCc1ccccc1)NS(=O)(=O)NCCCCCCc1ccccc1 | 15%
8 | O=S(=O)(NCCc1ccccc1Cl)NS(=O)(=O)NCCc1ccccc1Cl | 8%

species: Cavia porcellus; assay: Percent inhibition of slow reacting substance of anaphylaxis (SRS-A) induced contractions of isolated guinea pig ileum at 5 uM concentration.; type: functional; procedure, shortened: as §1

Row | Compound | inhibition at 5 µM
9 | CCCCc1ccc(NS(=O)(=O)NS(=O)(=O)Nc2ccc(CCCC)cc2)cc1 | 5%
10 | CCOC(=O)c1ccc(NS(=O)(=O)NS(=O)(=O)Nc2ccc(C(=O)OCC)cc2)cc1 | -5%
11 | O=S(=O)(NCCc1cccc(SC(F)(F)F)c1)NS(=O)(=O)NCCc1cccc(SC(F)(F)F)c1 | -6%

species: Cavia porcellus; assay: Percent inhibition of slow reacting substance of anaphylaxis (SRS-A) induced contractions of isolated guinea pig ileum at 20 uM concentration.; type: functional; procedure, shortened: as §1

Row | Compound | inhibition at 20 µM
12 | O=S(=O)(NCCCc1ccccc1)NS(=O)(=O)NCCCc1ccccc1 | 15%
13 | O=S(=O)(NCCc1ccccc1)NS(=O)(=O)NCCc1ccccc1 | 7%
14 | O=S(=O)(Nc1ccccc1)NS(=O)(=O)Nc1ccccc1 | 6%
15 | O=S(=O)(NCCc1ccc(Cl)cc1)NS(=O)(=O)NCCc1ccc(Cl)cc1 | 62%

species: Cavia porcellus; assay: Percent inhibition of slow reacting substance of anaphylaxis (SRS-A) induced contractions of isolated guinea pig ileum at 50 uM concentration.; type: functional; procedure, shortened: as §1

Row | Compound | inhibition at 50 µM
16 | COc1ccccc1CCNS(=O)(=O)NS(=O)(=O)NCCc1ccccc1OC | 0.2%
17 | O=S(=O)(Nc1ccc(Br)cc1)NS(=O)(=O)Nc1ccc(Br)cc1 | 47%
18 | O=S(=O)(Nc1cccc(Cl)c1)NS(=O)(=O)Nc1cccc(Cl)c1 | 16%
19 | O=S(=O)(Nc1cccc(F)c1)NS(=O)(=O)Nc1cccc(F)c1 | 10%
20 | O=[N+]([O-])c1ccc(CCNS(=O)(=O)NS(=O)(=O)NCCc2ccc([N+](=O)[O-])cc2)cc1 | 19%
21 | O=S(=O)(Nc1cccc(C(F)(F)F)c1)NS(=O)(=O)Nc1cccc(C(F)(F)F)c1 | 34%
22 | O=S(=O)(NCCc1cccc(C(F)(F)F)c1)NS(=O)(=O)NCCc1cccc(C(F)(F)F)c1 | 32%
23 | O=S(=O)(Nc1ccc(F)cc1)NS(=O)(=O)Nc1ccc(F)cc1 | 1%
24 | O=S(=O)(NCCc1cccc(Cl)c1)NS(=O)(=O)NCCc1cccc(Cl)c1 | 16%
25 | COc1cccc(CCNS(=O)(=O)NS(=O)(=O)NCCc2cccc(OC)c2)c1 | 9%
26 | O=S(=O)(NCCc1ccc(Br)cc1)NS(=O)(=O)NCCc1ccc(Br)cc1 | 72%
27 | Cc1cccc(NS(=O)(=O)NS(=O)(=O)Nc2cccc(C)c2)c1 | 13%
28 | CSc1cccc(NS(=O)(=O)NS(=O)(=O)Nc2cccc(SC)c2)c1 | 12%
29 | Cc1ccc(CCNS(=O)(=O)NS(=O)(=O)NCCc2ccc(C)cc2)cc1 | 1%
30 | O=S(=O)(NCCc1ccc(O)cc1)NS(=O)(=O)NCCc1ccc(O)cc1 | 7%
31 | O=S(=O)(Nc1cccc(Br)c1)NS(=O)(=O)Nc1cccc(Br)c1 | 38%
32 | N#Cc1ccc(NS(=O)(=O)NS(=O)(=O)Nc2ccc(C#N)cc2)cc1 | -8%
33 | CC(=O)c1ccc(NS(=O)(=O)NS(=O)(=O)Nc2ccc(C(C)=O)cc2)cc1 | -11%
34 | O=S(=O)(Nc1ccc(C(F)(F)F)cc1)NS(=O)(=O)Nc1ccc(C(F)(F)F)cc1 | 86%
35 | COc1ccc(CCNS(=O)(=O)NS(=O)(=O)NCCc2ccc(OC)cc2)cc1 | 18%
36 | O=S(=O)(Nc1ccc(Cl)cc1)NS(=O)(=O)Nc1ccc(Cl)cc1 | -2%
